Experimental data: ChEMBL document CHEMBL4477235, “Evolution of a Novel, Orally Bioavailable Series of PI3Kδ Inhibitors from an Inhaled Lead for the Treatment of Respiratory Disease” (J Med Chem, 2016)

Tests used:
[1] = target: Serine/threonine-protein kinase mTOR (Homo sapiens, UniProt P42345); experiment: Inhibition of FRAP1 (unknown origin)
[2] = Oral bioavailability in Sprague-Dawley rat at 3 mg/kg measured up to 7 hrs by LC-MS/MS analysis; type: ADME, organism-based; conditions: in vivo, 7 h
Procedure, shortened: (§1)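 Male Sprague Dawley rats, n = 2 per route, were dosed discretely at 3 mg/kg orally or 1 mg/kg intravenously. The dosing solution was DMSO/PEG200/water (5:45:50 v/v/v). Serial tail-vein blood samples were taken over 0–7 h, and parent compound was quantified by LC–MS/MS. Parameters were estimated by noncompartmental analysis.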

[3] = Clearance in human liver microsomes at 0.5 uM measured up to 30 mins by LC-MS/MS analysis; type: ADME, Microsome; conditions: 0.5 h
[4] = Fraction unbound in Wistar Han rat at 1 mg/kg after 1 hr by HPLC analysis; type: ADME, organism-based; conditions: in vivo
Procedure, shortened: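 Unbound concentration at 1 h post-dose estimated by an internal algorithm from binding to HPLC columns coated with HSA and α-glycoprotein.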

[5] = target: Epidermal growth factor receptor (Homo sapiens, UniProt P00533); experiment: Inhibition of EGFR (unknown origin)
[6] = target: Diacylglycerol kinase zeta (Homo sapiens, UniProt Q13574); experiment: Inhibition of DAGK zeta (unknown origin)
Sequence of Diacylglycerol kinase zeta (Q13574 whole entry): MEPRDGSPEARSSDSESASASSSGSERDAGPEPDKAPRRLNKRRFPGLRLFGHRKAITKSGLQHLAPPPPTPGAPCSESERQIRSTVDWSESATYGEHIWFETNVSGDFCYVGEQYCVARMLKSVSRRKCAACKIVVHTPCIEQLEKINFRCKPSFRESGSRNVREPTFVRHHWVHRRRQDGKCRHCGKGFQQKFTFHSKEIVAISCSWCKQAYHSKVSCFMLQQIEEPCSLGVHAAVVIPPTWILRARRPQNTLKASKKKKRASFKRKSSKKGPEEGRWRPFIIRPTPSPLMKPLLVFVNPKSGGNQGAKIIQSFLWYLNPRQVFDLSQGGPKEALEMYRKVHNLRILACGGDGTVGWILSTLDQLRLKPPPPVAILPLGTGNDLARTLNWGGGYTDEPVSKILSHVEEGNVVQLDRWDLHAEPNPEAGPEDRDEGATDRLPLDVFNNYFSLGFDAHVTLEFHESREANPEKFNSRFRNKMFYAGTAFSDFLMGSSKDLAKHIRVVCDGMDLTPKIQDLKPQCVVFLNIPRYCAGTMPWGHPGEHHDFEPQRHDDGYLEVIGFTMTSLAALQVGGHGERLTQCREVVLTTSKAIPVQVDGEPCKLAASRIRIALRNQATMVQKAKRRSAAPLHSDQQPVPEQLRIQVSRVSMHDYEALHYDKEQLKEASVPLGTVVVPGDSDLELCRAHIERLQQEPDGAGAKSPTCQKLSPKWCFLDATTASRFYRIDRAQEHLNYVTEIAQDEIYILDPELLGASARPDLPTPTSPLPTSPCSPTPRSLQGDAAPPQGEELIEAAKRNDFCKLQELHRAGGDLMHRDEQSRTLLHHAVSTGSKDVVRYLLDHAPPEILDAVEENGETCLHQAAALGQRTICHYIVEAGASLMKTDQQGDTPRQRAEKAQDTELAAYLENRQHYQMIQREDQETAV

[7] = Clearance in rat liver microsomes at 0.5 uM measured up to 30 mins by LC-MS/MS analysis; type: ADME, Microsome; conditions: 0.5 h
Procedure, shortened: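 Rat liver microsomes (0.5 mg protein/mL) prewarmed 10 min at 37 °C, started with NADPH regeneration system. Final compound 0.5 μM. Sampled at 0, 3, 6, 12 and 30 min into acetonitrile with internal standard. Peak area ratios by LC–MS/MS fitted to log-linear decline. Clearance scaled by protein concentration, incubation volume and 52.5 mg microsomal protein/g liver.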

[8] = Inhibition of DAGK (unknown origin); parameters: species or system Homo sapiens
[9] = target: Rho-associated protein kinase 1 (Homo sapiens, UniProt Q13464); experiment: Inhibition of ROCK1 (unknown origin)
Sequence of Rho-associated protein kinase 1 (Q13464 whole entry): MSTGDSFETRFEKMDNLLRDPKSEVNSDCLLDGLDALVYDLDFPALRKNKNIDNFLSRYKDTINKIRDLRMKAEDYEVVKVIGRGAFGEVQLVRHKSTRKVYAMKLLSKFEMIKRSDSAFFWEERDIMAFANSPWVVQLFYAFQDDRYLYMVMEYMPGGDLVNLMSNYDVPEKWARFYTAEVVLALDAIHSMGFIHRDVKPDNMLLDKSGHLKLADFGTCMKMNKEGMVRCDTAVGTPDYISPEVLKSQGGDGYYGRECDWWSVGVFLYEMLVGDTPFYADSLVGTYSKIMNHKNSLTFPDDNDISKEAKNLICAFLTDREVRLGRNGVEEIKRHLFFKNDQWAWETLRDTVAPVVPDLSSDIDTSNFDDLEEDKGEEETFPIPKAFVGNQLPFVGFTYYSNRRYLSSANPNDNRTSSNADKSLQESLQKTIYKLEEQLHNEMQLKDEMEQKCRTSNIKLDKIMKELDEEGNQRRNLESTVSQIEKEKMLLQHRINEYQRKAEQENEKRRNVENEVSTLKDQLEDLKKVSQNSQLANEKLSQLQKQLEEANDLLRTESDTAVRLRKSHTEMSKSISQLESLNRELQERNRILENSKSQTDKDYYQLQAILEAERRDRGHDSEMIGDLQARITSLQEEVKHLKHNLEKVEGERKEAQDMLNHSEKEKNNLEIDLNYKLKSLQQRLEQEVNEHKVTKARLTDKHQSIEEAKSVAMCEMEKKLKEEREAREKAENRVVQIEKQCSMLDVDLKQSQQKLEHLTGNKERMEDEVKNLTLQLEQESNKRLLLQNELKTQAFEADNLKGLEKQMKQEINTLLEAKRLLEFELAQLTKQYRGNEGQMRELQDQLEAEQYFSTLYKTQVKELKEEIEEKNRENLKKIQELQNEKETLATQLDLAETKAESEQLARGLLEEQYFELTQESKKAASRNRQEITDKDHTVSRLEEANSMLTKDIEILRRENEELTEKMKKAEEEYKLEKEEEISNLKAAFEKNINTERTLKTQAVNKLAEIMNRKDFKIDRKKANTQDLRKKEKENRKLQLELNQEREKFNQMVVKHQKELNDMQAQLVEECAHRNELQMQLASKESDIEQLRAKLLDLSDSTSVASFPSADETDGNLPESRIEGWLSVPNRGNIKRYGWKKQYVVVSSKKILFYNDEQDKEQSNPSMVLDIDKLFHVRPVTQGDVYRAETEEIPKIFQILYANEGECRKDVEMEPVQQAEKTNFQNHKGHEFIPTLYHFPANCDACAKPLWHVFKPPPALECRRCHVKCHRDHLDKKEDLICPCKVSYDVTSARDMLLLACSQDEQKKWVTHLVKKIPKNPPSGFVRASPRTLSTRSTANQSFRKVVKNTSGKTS

[10] = Drug uptake in Wistar Han rat blood at 1 mg/kg measured 1 hr post dose; type: ADME, organism-based; conditions: read-out: Drug uptake
[11] = Volume of distribution at steady state in Sprague-Dawley rat at 3 mg/kg, po or 1 mg/kg, iv measured up to 7 hrs by LC-MS/MS analysis; type: ADME, organism-based; conditions: in vivo, read-out: Vdss; procedure, shortened: as §1
[12] = target: Choline kinase alpha (Homo sapiens, UniProt P35790); experiment: Inhibition of choline kinase alpha (unknown origin)
Sequence of Choline kinase alpha (P35790 whole entry): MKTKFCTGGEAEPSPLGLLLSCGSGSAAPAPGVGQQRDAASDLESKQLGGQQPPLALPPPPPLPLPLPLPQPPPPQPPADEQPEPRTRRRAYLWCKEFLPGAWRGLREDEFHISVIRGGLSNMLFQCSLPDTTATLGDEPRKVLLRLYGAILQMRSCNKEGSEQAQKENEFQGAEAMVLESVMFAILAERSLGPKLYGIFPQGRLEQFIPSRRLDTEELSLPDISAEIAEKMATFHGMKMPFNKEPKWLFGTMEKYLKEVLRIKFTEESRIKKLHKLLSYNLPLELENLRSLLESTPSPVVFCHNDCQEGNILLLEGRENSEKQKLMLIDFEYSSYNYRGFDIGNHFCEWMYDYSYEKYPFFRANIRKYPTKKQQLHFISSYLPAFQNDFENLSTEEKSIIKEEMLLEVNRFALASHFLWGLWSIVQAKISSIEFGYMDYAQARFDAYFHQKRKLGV

[13] = target: Phosphatidylinositol 4-kinase alpha (Homo sapiens, UniProt P42356); experiment: Inhibition of PIK4A (unknown origin)
[14] = target: Phosphatidylinositol 5-phosphate 4-kinase type-2 alpha (Homo sapiens, UniProt P48426); experiment: Inhibition of PIP4K2A (unknown origin)
Sequence of Phosphatidylinositol 5-phosphate 4-kinase type-2 alpha (P48426 whole entry): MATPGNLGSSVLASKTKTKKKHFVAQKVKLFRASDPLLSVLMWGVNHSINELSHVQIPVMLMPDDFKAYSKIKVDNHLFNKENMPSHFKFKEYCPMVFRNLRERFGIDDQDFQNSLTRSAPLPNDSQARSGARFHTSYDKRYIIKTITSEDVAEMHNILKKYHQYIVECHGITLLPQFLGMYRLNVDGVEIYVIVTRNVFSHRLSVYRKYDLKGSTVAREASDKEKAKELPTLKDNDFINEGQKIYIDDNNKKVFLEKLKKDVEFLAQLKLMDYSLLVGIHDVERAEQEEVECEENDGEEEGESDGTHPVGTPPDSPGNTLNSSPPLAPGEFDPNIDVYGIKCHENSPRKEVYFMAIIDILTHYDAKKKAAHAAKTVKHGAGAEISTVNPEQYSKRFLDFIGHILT

[15] = target: Mitogen-activated protein kinase kinase kinase 5 (Homo sapiens, UniProt Q99683); experiment: Inhibition of ASK1 (unknown origin)
[16] = target: DNA-dependent protein kinase catalytic subunit (Homo sapiens) (UniProt P78527); experiment: Inhibition of DNA-PK (unknown origin)
[17] = target: Inhibitor of nuclear factor kappa-B kinase subunit beta (Homo sapiens, UniProt O14920); experiment: Inhibition of IKK2 (unknown origin)
[18] = target: Sphingosine kinase 2 (Homo sapiens, UniProt Q9NRA0); experiment: Inhibition of SPHK2 (unknown origin)
Sequence of Sphingosine kinase 2 (Q9NRA0 whole entry): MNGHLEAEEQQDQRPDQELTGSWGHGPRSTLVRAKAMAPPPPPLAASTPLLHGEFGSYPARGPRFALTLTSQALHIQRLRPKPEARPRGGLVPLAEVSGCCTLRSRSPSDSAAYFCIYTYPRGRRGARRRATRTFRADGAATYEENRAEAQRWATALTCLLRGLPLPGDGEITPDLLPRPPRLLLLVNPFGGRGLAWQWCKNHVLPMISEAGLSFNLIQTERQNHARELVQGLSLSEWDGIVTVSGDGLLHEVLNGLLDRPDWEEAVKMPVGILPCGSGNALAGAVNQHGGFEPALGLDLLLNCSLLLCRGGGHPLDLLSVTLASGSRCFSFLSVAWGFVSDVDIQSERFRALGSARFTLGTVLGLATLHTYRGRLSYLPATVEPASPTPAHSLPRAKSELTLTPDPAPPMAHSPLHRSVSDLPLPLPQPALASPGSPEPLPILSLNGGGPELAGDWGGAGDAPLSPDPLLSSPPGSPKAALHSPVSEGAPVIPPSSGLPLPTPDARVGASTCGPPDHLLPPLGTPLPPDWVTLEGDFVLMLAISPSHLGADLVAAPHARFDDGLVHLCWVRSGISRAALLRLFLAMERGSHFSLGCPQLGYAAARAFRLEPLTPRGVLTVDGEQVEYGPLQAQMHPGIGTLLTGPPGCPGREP

[19] = AUC(infinity) in Sprague-Dawley rat at 3 mg/kg, po measured up to 7 hrs by LC-MS/MS analysis; type: ADME, organism-based; parameters: dose 3 mg/kg, time infinity, route oral; conditions: in vivo, 7 h
Procedure, shortened: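 Male Sprague Dawley rats (n = 2/route), oral dose in DMSO/PEG200/water (5:45:50 v/v/v) at 6 mL/kg. Serial tail-vein bleeds over 0–7 h. Parent compound quantified by LC–MS/MS. Parameters from noncompartmental analysis.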

[20] = organism: Homo sapiens; experiment: Selectivity ratio of IC50 for PI3Kbeta (unknown origin) to IC50 for PI3Kdelta (unknown origin)
Procedure, shortened: (§2)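 Ratio of each isoform's HTRF IC50 to the PI3Kδ HTRF IC50. Enzymes were preincubated 15 min with 4-fold compound dilutions in HEPES pH 7.0, MgCl2, DTT buffer. […] PIP2 was 5 µM for δ and 8 µM for α/β/γ. 60 min reaction, then EDTA quench with GRP-1 PH domain/APC/Eu detection. Four-parameter fit.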

[21] = target: Leucine-rich repeat serine/threonine-protein kinase 2 (Homo sapiens, UniProt Q5S007); experiment: Inhibition of LRRK2 (unknown origin)
[22] = Half life in Brown Norway rat acute OVA model of TH2-driven lung inflammation at 3 mg/kg, po pretreated for 30 mins followed by OVA challenge; type: ADME, organism-based; conditions: in vivo
[23] = target: Tyrosine-protein kinase SYK (Homo sapiens, UniProt P43405); experiment: Inhibition of SYK (unknown origin)
[24] = target: Tyrosine-protein kinase JAK3 (Homo sapiens, UniProt P52333); experiment: Inhibition of JAK3 (unknown origin)
Sequence of Tyrosine-protein kinase JAK3 (P52333 whole entry): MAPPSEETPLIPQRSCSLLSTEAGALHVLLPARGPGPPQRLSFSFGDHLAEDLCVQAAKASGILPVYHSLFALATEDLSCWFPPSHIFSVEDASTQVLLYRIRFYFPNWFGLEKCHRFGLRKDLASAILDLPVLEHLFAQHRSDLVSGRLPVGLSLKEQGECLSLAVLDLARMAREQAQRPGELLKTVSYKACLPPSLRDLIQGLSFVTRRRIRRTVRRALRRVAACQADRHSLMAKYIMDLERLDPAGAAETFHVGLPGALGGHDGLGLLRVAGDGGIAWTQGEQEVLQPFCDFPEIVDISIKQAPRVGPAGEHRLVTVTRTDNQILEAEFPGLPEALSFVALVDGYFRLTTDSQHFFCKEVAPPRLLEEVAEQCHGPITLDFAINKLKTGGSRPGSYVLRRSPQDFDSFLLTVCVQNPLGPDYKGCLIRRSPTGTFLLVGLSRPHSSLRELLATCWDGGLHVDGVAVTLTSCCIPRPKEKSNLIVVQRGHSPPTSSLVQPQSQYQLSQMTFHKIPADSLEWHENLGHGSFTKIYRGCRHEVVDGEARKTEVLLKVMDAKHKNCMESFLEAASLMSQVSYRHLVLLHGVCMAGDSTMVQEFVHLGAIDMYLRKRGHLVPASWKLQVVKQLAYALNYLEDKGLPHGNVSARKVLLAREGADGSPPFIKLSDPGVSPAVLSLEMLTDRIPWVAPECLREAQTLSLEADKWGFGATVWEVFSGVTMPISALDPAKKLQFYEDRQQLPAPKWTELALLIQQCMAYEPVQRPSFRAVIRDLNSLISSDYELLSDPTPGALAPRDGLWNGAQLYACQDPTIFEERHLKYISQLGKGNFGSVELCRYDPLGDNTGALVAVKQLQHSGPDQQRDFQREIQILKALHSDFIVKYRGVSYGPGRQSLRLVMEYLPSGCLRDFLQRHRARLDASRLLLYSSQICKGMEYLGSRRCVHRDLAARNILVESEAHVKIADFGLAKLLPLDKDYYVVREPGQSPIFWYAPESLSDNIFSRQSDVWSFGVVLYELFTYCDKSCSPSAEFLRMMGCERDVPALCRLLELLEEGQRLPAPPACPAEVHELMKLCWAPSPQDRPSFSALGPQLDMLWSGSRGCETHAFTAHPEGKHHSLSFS

[25] = organism: Homo sapiens; experiment: Selectivity ratio of IC50 for PI3Kalpha (unknown origin) to IC50 for PI3Kdelta (unknown origin); procedure, shortened: as §2
[26] = target: Phosphatidylinositol 4-phosphate 3-kinase C2 domain-containing subunit beta (Homo sapiens, UniProt O00750); experiment: Inhibition of PIK3C2B (unknown origin)

- IC50 [1]: > 10 µM
- F [2]: 54%
- CLH [3]: < 0.5 mL/min/g
- Drug uptake(free) [4]: 0.089 µM
- IC50 [5]: > 10 µM
- IC50 [6]: > 10 µM
- CLH [7]: < 0.5 mL/min/g
- pIC50 [8]: < 5
- IC50 [9]: > 10 µM
- concentration at 1 h [10]: 520 nM
- Vd [11]: 1.1 L/kg
- IC50 [12]: > 10 µM
- IC50 [13]: > 10 µM
- IC50 [14]: > 10 µM
- IC50 [15]: > 10 µM
- pIC50(app) [16]: 5.6
- IC50 [17]: > 10 µM
- IC50 [18]: > 10 µM
- AUC [19]: 673 ng·h/mL
- Ratio IC50 [20]: 63
- IC50 [21]: > 10 µM
- half-life [22]: 10.6 h
- IC50 [23]: > 10 µM
- IC50 [24]: > 10 µM
- Ratio IC50 [25]: 25
- IC50 [26]: > 10 µM
Structure (SMILES): COc1ncc(-c2cc3c(c(NC(=O)CN4CCOCC4)c2)COC3)cc1NS(C)(=O)=O
